In test [1] the target is T1, Progesterone receptor (Homo sapiens) (UniProt P06401).
T1 sequence (whole entry): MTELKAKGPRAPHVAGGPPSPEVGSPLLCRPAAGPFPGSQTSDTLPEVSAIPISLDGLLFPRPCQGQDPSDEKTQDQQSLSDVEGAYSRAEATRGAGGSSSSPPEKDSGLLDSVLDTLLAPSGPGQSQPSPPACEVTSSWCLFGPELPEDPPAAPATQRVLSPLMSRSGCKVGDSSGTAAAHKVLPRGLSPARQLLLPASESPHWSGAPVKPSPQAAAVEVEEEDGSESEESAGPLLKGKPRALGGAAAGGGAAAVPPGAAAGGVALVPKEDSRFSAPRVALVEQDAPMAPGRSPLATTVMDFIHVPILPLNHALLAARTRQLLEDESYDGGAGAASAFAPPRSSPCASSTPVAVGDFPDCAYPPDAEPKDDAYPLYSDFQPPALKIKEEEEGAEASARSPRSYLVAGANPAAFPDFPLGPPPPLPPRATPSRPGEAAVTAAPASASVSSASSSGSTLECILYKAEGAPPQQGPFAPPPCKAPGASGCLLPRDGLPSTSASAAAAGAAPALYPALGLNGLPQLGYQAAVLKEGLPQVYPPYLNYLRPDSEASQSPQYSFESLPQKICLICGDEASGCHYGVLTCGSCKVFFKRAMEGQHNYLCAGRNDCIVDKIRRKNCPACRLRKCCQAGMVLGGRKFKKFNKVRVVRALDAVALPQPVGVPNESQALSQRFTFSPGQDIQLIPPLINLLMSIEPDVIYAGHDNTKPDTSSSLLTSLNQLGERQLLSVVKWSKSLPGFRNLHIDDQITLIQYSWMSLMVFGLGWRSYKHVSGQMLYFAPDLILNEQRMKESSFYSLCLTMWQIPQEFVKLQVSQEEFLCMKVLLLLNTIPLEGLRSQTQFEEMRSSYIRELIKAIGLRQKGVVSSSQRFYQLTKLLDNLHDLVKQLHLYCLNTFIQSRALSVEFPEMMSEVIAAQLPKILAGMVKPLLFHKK
The test is described as follows: Agonist activity at human progesterone receptor relative to progesterone. The class given is functional.

In test [2] the target is T1, Progesterone receptor (Homo sapiens). The experiment in a line: Agonist activity at human progesterone receptor in human T47D cells assessed as alkaline phosphatase activity relative to progesterone. The class given is functional, cell-based.
Test [3] concerns the target T2, Estrogen receptor (Homo sapiens) (UniProt P03372).
T2 sequence (whole entry): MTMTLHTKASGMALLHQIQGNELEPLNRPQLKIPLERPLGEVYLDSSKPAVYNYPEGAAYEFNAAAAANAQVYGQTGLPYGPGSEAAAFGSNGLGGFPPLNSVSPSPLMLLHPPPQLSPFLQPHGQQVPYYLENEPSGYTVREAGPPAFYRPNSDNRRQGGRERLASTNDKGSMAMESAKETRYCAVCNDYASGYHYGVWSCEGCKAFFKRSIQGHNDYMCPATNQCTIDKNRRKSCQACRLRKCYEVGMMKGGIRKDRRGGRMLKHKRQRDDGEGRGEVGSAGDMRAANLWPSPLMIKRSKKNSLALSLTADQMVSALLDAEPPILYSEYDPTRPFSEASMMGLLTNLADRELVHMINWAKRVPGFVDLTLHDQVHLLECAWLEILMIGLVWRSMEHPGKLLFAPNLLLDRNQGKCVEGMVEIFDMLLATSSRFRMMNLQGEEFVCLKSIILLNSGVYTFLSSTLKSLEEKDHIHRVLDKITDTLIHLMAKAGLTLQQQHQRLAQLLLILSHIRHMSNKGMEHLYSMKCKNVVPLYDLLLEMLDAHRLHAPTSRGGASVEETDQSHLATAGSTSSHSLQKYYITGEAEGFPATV
The test is described as follows: Agonist activity at human estrogen receptor alpha relative to 17-beta-estradiol. The class given is functional.

Another test has as its system Oryctolagus cuniculus. The test is described as follows: Progestational activity in New Zealand white rabbit uterine epithelium at 0.10 mg/kg, po after 3 days by Clauberg-McPhail assay. Also on record: dose 0.1 mg/kg. The class given is functional, organism-based.
The species entered for test [4] is Rattus norvegicus. The test is described as follows: Progestational activity in estrone-treated ovariectomized rat assessed as effect on vaginal epithelial thickness. The class given is functional, organism-based. The method, boiled down:
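Ovariectomized rats were treated with estrone, alone or combined with test progestin, and compared with vehicle and estrone-only groups. Endpoints were uterine epithelial cell height, vaginal epithelial thickness and mammary alveolar bud proliferation.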

The test system of the next test is Cynomolgus monkey. The experiment in a line: Inhibition of ovulation in cynomolgus monkey assessed as reduction of progesterone level after 3 weeks. In kind it is functional, organism-based. To be noted: Macaca fascicularis.
Test [5] is filed under the species Rattus norvegicus. The test is described as follows: Progestational activity in estrone-treated ovariectomized rat assessed as inhibition of medroxyprogesterone acetate-induced effect on vaginal epithelial thickness. In kind it is functional, organism-based. The method, boiled down:
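Antagonist mode of the estrone-treated ovariectomized rat multi-endpoint model: compound was combined with MPA plus estrone, with vehicle and estrone-only groups. Endpoints were uterine epithelial cell height, vaginal epithelial thickness and mammary alveolar bud proliferation.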

The text below walks through data of ChEMBL document CHEMBL1157537 (J Med Chem, 2008).

SMILES strings stand for the structures. The source made the active and inactive calls. The calls are words filed in the database; no cut-off is given here.

Take `CC1=C[C@@H]([C@@H]2Oc3c(F)cc(F)cc3-c3ccc4c(c32)C(C)=CC(C)(C)N4)CCC1` (stereo in doubt; (-)-5c): the results for the Efficacy in test [1], in test [2] and in test [3] were 145%, 55% and 5%, respectively. The result in the test with Oryctolagus cuniculus, in the test listed under Rattus norvegicus [4] and in the test with Cynomolgus monkey was Active. In addition, in the test listed under Rattus norvegicus [5], the result was inactive.
